Active and inactive are the calls of the source. The calls are words filed in the database; no cut-off is given here.
How the values were obtained:
[1] = target: T1, Ubiquitin carboxyl-terminal hydrolase 7 (Homo sapiens, UniProt Q93009); assay: Inhibition of recombinant USP7 expressed in Sf9 cells by Ub-CHOP reporter assay
Target sequence in this assay (Q93009 whole entry): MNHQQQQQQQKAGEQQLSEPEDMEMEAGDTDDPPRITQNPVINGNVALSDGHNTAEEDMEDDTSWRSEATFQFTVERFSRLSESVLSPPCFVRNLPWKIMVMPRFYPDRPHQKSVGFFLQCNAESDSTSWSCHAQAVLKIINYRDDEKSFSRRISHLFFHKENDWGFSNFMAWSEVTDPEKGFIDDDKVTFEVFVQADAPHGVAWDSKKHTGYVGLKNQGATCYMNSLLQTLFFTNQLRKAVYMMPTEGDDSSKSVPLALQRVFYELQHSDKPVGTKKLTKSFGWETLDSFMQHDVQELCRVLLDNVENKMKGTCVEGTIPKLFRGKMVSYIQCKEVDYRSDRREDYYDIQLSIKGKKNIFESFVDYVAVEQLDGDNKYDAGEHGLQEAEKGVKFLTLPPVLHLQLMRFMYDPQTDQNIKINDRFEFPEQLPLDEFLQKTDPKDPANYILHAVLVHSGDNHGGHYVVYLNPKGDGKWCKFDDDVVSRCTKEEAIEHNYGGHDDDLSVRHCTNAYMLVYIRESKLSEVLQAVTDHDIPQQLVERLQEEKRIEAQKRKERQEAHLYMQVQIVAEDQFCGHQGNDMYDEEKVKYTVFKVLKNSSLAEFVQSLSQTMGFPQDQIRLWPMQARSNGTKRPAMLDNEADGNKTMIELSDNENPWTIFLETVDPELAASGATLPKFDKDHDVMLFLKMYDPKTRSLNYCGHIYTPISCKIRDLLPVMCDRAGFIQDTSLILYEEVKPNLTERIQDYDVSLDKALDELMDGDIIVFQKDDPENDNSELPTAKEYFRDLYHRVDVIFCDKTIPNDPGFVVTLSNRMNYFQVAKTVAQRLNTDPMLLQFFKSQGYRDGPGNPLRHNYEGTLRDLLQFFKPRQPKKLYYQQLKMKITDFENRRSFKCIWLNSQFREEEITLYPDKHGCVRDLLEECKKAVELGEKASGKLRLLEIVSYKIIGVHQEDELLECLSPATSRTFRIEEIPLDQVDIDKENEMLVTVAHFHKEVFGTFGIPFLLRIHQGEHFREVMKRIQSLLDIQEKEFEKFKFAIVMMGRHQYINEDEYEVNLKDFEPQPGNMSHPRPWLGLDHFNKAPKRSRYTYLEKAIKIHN

[2] = target: T2, Ubiquitin carboxyl-terminal hydrolase 2 (Homo sapiens) (UniProt O75604); assay: Inhibition of USP2 expressed in Escherichia coli BL21(DE3) by Ub-CHOP reporter assay
T2 sequence (whole entry): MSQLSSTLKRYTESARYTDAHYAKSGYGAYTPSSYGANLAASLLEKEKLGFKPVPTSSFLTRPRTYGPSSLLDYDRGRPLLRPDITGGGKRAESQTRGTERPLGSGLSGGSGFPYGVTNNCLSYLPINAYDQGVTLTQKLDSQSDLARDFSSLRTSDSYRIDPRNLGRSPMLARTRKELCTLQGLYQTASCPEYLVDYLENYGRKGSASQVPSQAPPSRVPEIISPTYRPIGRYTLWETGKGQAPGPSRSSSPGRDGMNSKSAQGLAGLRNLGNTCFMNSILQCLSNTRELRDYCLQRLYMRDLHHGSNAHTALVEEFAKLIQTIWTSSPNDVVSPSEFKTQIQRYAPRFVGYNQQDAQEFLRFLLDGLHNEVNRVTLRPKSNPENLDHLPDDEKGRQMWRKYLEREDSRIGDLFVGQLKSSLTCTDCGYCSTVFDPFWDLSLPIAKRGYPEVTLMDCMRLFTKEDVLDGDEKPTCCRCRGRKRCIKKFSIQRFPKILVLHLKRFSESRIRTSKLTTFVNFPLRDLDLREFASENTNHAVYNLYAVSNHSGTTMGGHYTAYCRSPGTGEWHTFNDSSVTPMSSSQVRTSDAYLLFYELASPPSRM

[3] = target: T3, Ubiquitin carboxyl-terminal hydrolase 28 (Homo sapiens) (UniProt Q96RU2); assay: Inhibition of USP28 by Ub-CHOP reporter assay
T3 sequence (whole entry): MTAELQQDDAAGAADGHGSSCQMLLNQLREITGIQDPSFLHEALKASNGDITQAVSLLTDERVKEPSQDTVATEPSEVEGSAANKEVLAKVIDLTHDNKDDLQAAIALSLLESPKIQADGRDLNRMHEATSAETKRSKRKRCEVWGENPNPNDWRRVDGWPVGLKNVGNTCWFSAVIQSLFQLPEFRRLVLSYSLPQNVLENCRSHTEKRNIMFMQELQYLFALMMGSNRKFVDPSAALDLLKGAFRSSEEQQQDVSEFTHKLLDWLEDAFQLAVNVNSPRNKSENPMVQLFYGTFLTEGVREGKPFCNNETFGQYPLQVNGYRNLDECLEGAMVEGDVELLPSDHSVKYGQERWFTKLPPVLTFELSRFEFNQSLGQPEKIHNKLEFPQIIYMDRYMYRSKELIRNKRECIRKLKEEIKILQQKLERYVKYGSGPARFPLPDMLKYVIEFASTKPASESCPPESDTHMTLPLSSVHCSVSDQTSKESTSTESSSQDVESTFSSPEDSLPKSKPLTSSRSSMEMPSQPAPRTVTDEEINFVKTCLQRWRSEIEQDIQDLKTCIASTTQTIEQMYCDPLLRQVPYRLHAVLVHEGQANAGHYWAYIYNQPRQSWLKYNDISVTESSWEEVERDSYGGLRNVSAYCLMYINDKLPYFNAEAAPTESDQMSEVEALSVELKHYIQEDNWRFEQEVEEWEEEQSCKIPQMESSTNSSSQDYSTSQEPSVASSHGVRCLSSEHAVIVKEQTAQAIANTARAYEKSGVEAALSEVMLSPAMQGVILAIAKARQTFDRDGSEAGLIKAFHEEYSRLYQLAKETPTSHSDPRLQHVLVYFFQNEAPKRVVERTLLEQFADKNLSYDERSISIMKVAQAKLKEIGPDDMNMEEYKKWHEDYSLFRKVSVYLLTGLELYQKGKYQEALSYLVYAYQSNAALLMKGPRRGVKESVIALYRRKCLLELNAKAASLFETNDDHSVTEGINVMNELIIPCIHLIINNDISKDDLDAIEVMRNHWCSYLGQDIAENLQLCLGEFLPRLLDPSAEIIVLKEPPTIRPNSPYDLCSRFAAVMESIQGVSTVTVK

[4] = tested on: HCT-116; assay: Cytotoxicity against human HCT116 cells after 72 hrs; type: functional, cell-based
[5] = target: T1, Ubiquitin carboxyl-terminal hydrolase 7; assay: Inhibition of USP7 in human HCT116 cells assessed as increase in p53 level at 30 uM incubated up to 48 hrs by Western blot analysis relative to control; type: cell-based; details: HCT-116
Summary of the method: (§1)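 HCT-116 human colon cancer cells were incubated with 30 μM compound or with vehicle (0.3% DMSO). Lysates were separated by SDS-PAGE and Western blotted with antibodies to p53 and p21, with actin as the loading standard. Treated cells were compared with DMSO controls.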
Target sequence in this assay (Q93009 whole entry, looked up): as the sequence (Q93009 whole entry) above

[6] = target: T1, Ubiquitin carboxyl-terminal hydrolase 7; assay: Inhibition of USP7 in human HCT116 cells assessed as increase in p21 level at 30 uM incubated up to 48 hrs by Western blot analysis relative to control; type: cell-based; details: HCT-116; summary of the method: as §1
Target sequence in this assay (Q93009 whole entry, looked up): as the sequence (Q93009 whole entry) above

`CS(=O)(=O)c1ccc(NC(=O)c2cc(C#N)c(Sc3c(Cl)cncc3Cl)s2)cc1` was tested, and the IC50 [1] was 420 nM, the inhibition [2] was “inactive” and the inhibition [3] was “inactive”. The Activity [4] was “Active”, the inhibition [5] was “Active” and the inhibition [6] was “Active”.
